Screens: PubChem BioAssay, several laboratories
HCV core dimer = HCV core protein dimerization inhibition | TR-FRET GST/Flag-core106 dimerization, 1536-well | inhibition, % at 5 µM | hit rate 0.33% among 300,000;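 active means inhibition above the mean of all tested compounds plus 3 SD, set per screening campaign, cut at about 45% in these data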
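Assay system: GST-tagged and Flag-tagged HCV core protein residues 1-106 / Times: compound-protein-antibody incubation 4 h at 22.5 °C / Signal: time-resolved FRET, ex 340 nm, em 617 and 671 nm / Evaluation: % inhibition based on acceptor/donor emission ratio / Benchmarks: wells lacking GST-core106 and wells with excess unlabelled core106 / Repeats: singlicate, one well per compound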
HSP90 refold inh = inhibitors of HSP90 luciferase refolding in rabbit reticulocyte lysate; hit rate 0.91% among 290,000; luciferase refolding luminescence, 3 h; inhibition, % at 5.6 µM;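 active means inhibition above the screen-wide mean plus 3 SD, computed separately per campaign, cut at about 16% in these data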;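 further: inhibitors lower the luminescence because luciferase stays unfolded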
HSF1 inhib = HSF1 inhibition; NIH3T3-HGL HSE-luciferase, MG132-induced, luminescence 8 h; stronger effect = lower value; activity change, negative = inhibition, % at 7.5 µM (by protocol); hit rate 0.77% among 300,000; AID 2098;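 active means more than half of replicate wells show activity change below -50%, luminescence cut by over half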;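 further: luciferase reports HSF-1 transcriptional activity via heat shock element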
NS3 helicase inh = inhibitors of Hepatitis C virus NS3 helicase | hit rate 0.56% among 290,000 | AID 1800 | inhibition, % at 10.9 µM | NS3 helicase DNA unwinding, Cy5 molecular beacon fluorescence;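 active means inhibition above the mean of all tested compounds plus 3 SD, set per campaign, cut at about 35% in these data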
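test system = hepatitis C virus NS3 helicase domain fragment enzyme | reagent = annealed dual-labelled DNA beacon duplex, ATP-started | times = 1 h at 25 °C | detection = Cy5 fluorescence, 0 and 60 min reads | read-out basis = percent inhibition from t60/t0 fluorescence ratio | control set = DMSO and thioflavine S | replication = one well per compound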
HSF-1 act = increases HSF-1 driven luciferase reporter signal | hit rate 1.7% among 300,000 | activation, % at 9 µM | NIH3T3-HGL HSF-1 luciferase reporter, MG132, 8 h; 100% = twice DMSO control signal | AID 504408;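 active means mean replicate activation of at least 50% with a set share of replicates each reaching 50%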
FID counter = fluorescent intercalator displacement, NS3 helicase counter-screen. inhibition, % at 7.9 µM. DNA fluorescent intercalator displacement, fluorescence. hit rate 0.17% among 290,000. AID 1845; in the data active means inhibition above about 37%;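 further: higher means more ethidium bromide displaced from hairpin DNA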
Numbers stand for hits. A selection: hits, their analogues and other compounds. The true share with any hit is near 3.9%.

Results for O=C(c1ccc(Cl)cc1)N1CCC(=O)N(C(CO)Cc2ccccc2)CC1 (centres undefined) ?
HCV core dimer: inactive; HSF1 inhib: inactive; HSF-1 act: inactive

How did O=C(Nc1ccc2c(c1)CCC2)c1cc(S(=O)(=O)N2CCN(c3ccccc3)CC2)ccc1Cl do in these assays?
HCV core dimer: 55; HSP90 refold inh: inactive; HSF1 inhib: inactive; NS3 helicase inh: inactive; HSF-1 act: inactive; FID counter: inactive

How did COc1ccc(NC(=S)N(CCO)Cc2ccccc2)cc1 do in these assays?
HCV core dimer: inactive; HSP90 refold inh: inactive; HSF1 inhib: inactive; NS3 helicase inh: inactive; HSF-1 act: inactive; FID counter: inactive

What do the screens show for `CCn1nc([N+](=O)[O-])c(C(C#N)c2nc3cc(C(F)(F)F)ccc3s2)c(Cl)c1=O` (centres undefined)?
HCV core dimer: inactive; HSP90 refold inh: inactive; HSF1 inhib: inactive; NS3 helicase inh: inactive; HSF-1 act: 64; FID counter: inactive

What do the screens show for `CSCCC(NC(=O)COc1ccccc1)C(=O)N(C)CC(=O)Nc1c(C)cccc1C` (centres undefined)?
HCV core dimer: inactive; HSF1 inhib: inactive; HSF-1 act: inactive

What do the screens show for `CC1(C)Cc2c(sc(NC(=O)c3ccc4ncsc4c3)c2C(N)=O)C(C)(C)N1`?
HCV core dimer: inactive; HSP90 refold inh: inactive; HSF1 inhib: -53; NS3 helicase inh: inactive; HSF-1 act: inactive; FID counter: inactive

How did COc1cc(C(=O)NCc2ncccc2C)ccc1OC1CCN(C(C)=O)CC1 do in these assays?
HCV core dimer: inactive; HSP90 refold inh: inactive; HSF1 inhib: inactive; NS3 helicase inh: inactive; HSF-1 act: inactive; FID counter: inactive

What do the screens show for `O=C(Nc1ccc(C2=NCCN2)cc1)c1ccc(C(=O)Nc2ccc(C3=NCCN3)cc2)c([N+](=O)[O-])c1`?
HCV core dimer: inactive; HSP90 refold inh: inactive; HSF1 inhib: inactive; NS3 helicase inh: inactive; HSF-1 act: inactive; FID counter: 70

Results for CCCc1ccc(OCc2ccc(C(=O)N3CCCC3)o2)cc1 ?
HCV core dimer: inactive; HSP90 refold inh: 16.8; HSF1 inhib: inactive; NS3 helicase inh: inactive; HSF-1 act: inactive; FID counter: inactive

Results for O=S(=O)(Nc1nc2ccccc2nc1Nc1ccc(N2CCOCC2)cc1)c1cc(Cl)ccc1Cl ?
HCV core dimer: inactive; HSP90 refold inh: inactive; HSF1 inhib: inactive; NS3 helicase inh: inactive; HSF-1 act: inactive; FID counter: inactive

Results for CC(C(=O)Nc1ccc(C(=O)O)c(O)c1)N1C(=O)/C(=C\c2ccco2)SC1=S (centres undefined) ?
HCV core dimer: inactive; HSP90 refold inh: inactive; HSF1 inhib: inactive; NS3 helicase inh: inactive; HSF-1 act: inactive; FID counter: inactive

What do the screens show for `Cc1ccccc1-c1cc(C(=O)N2CCCC2)c2ccccc2n1`?
HCV core dimer: 53; HSP90 refold inh: inactive; HSF1 inhib: inactive; NS3 helicase inh: inactive; HSF-1 act: inactive; FID counter: inactive

How did Cc1cc(C)cc(NC(=O)c2ccc([N+](=O)[O-])o2)c1 do in these assays?
HSP90 refold inh: inactive; HSF1 inhib: inactive; NS3 helicase inh: inactive; HSF-1 act: inconclusive; FID counter: inactive

What do the screens show for `O=S(=O)(c1ccccc1F)N1CCC(c2nc3ccccc3[nH]2)CC1`?
HCV core dimer: inactive; HSP90 refold inh: inactive; HSF1 inhib: inactive; NS3 helicase inh: inactive; HSF-1 act: inactive; FID counter: inactive

How did S=C(c1ccc(-c2ccc(Br)cc2)o1)N1CCOCC1 do in these assays?
HCV core dimer: inactive; HSP90 refold inh: inactive; HSF1 inhib: inactive; NS3 helicase inh: inactive; HSF-1 act: inactive; FID counter: inactive

How did O=C(c1ccco1)N(CCC(c1ccccc1)c1ccco1)Cc1ccco1 (centres undefined) do in these assays?
HCV core dimer: 52; HSP90 refold inh: inactive; HSF1 inhib: inactive; NS3 helicase inh: inactive; HSF-1 act: inactive; FID counter: inactive

What do the screens show for `COc1cc(/C=N/N2CCOCC2)ccc1OCc1ccccc1`?
HCV core dimer: inactive; HSP90 refold inh: inactive; HSF1 inhib: inactive; NS3 helicase inh: inactive; HSF-1 act: inactive; FID counter: inactive

How did CSc1ncc(C(=O)Nc2cccnc2)c(C(F)(F)F)n1 do in these assays?
HSP90 refold inh: inactive; HSF1 inhib: -79; NS3 helicase inh: inactive; HSF-1 act: inactive; FID counter: inactive

Results for O=[N+]([O-])c1ccc(S(=O)(=O)c2cccc(C(F)(F)F)c2)nc1 ?
HCV core dimer: inactive; HSF1 inhib: -95; HSF-1 act: inactive

How did CCc1n[n+](CC(=O)c2ccccc2)c(N)s1 do in these assays?
HSP90 refold inh: 52; NS3 helicase inh: inactive; FID counter: inactive

How did COCCNS(=O)(=O)c1cc(C(=O)O)ccc1OC do in these assays?
HCV core dimer: inactive; HSP90 refold inh: inactive; HSF1 inhib: inactive; NS3 helicase inh: inactive; HSF-1 act: inactive; FID counter: inactive

How did COC(=O)COc1cc(Cl)c(C=O)cc1OC do in these assays?
HCV core dimer: inactive; HSP90 refold inh: inactive; HSF1 inhib: inactive; NS3 helicase inh: inactive; HSF-1 act: inactive; FID counter: inactive

What do the screens show for `CCN1CCN(C(=O)c2ccc(-c3nc4ccccc4s3)s2)CC1`?
HCV core dimer: inactive; HSP90 refold inh: inactive; HSF1 inhib: inactive; NS3 helicase inh: inactive; HSF-1 act: inactive; FID counter: inactive

What do the screens show for `O=[N+]([O-])c1ccc(-c2ccc(/C=N/O)o2)cc1`?
HCV core dimer: inactive; HSP90 refold inh: inactive; HSF1 inhib: inactive; NS3 helicase inh: inactive; HSF-1 act: inactive; FID counter: inactive

Results for COC(=O)C(Cc1ccc(O)cc1)NC(=O)NC12CC3CC(CC(C3)C1)C2 (centres undefined) ?
HCV core dimer: inactive; HSP90 refold inh: inactive; HSF1 inhib: inactive; NS3 helicase inh: inactive; HSF-1 act: inactive; FID counter: inactive

Results for COc1cc(NC(=O)CN(C)S(=O)(=O)c2ccc3c(c2)CC(C)N3C(C)=O)cc(OC)c1 (centres undefined) ?
HCV core dimer: inactive; HSP90 refold inh: inactive; HSF1 inhib: -84; NS3 helicase inh: inactive; HSF-1 act: inactive; FID counter: inactive

Results for C/C(N)=C(/C#N)C(=O)CSc1nnc(Nc2cccc(C)c2)s1 ?
HCV core dimer: inactive; HSP90 refold inh: inactive; HSF1 inhib: inactive; NS3 helicase inh: inactive; HSF-1 act: 56; FID counter: inactive
